Measurements reported in PubChem BioAssay.
Active and inactive are the calls of the source.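 Rule for the calls, unless noted: active = viability at or below 10% of carrier control in both of two separate runs; inconclusive = viability at or below 10% in only one of the two runs; inactive = the rest.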 Peptide text beside a SMILES is read from it. * marks the point of attachment. Boc = CC(C)(C)OC(=O)*

Legend:
[1] = reduced viability of SK-BR-3 breast cancer cells – cell-based, 24 h, human, pilot screen (AID 572); conditions: SK-BR-3 viability, CellTiter-Glo luminescence, at 10 µM, stronger effect = lower value;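 note: compound exposure lasted between 18 and 24 h rather than exactly 24 h; 100% = carrier-treated control wells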
[2] = HUVEC growth inhibition – cell-based, human, primary screen (AID 575;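 active = viability at or below 30% in both replicate assays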;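 note: 100% = median of untreated cell wells with 0.1% DMSO on each plate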); conditions: HUVEC proliferation, CellTiter-Glo luminescence, 72 h; at 10 µM; stronger effect = lower value
Outline: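 material = primary HUVEC, no more than 12 passages | input = 1250 cells per well | controls = vehicle and MePR control wells | measured by = CTG luminescence | times = 72 h compound incubation | format = collagen-coated 384-well format | read-out = % viability vs DMSO wells | doses = single 10 µM dose, 0.1% DMSO, from 5x medium stock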

[3] = H69AR cell proliferation blockers – human, duplicate replicates, primary screen (AID 580;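 active = viability at or under a set limit in both replicates, limit being median viability minus 3 SD, cut at about 48% in these data, passing the limit was not always enough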;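 note: 100% = mean luminescence of untreated wells and 0% = no signal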); conditions: H69AR lung tumor cells viability, ATP luminescence, 72 h; at 10 µM; stronger effect = lower value
[4] = MRP1 drug-resistance reversers in H69AR cells – cell-based, doxorubicin co-treatment, pilot screen (AID 601;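 active = viability loss from added drug above about 55%, and viability with drug at most 40%, in both replicates, limit read from the data, passing the limit was not always enough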); conditions: CellTiter-Glo, 72 h, at 10 µM; for differential viability (reversal): stronger effect = higher value
[5] = yeast transport mutant growth inhibition pilot in 384-well plates, post-Golgi transport modulator project (AID 636; in the data active = inhibition above about 31%); conditions: absorbance 615 nm, about 18 h, stronger effect = higher value
[6] = growth suppression of yeast trafficking mutant, preliminary HTS, modulators of trafficking downstream of Golgi apparatus project, 1536-format plate, OD 615 nm (AID 637; in the data active = inhibition above about 30%); conditions: yeast transport mutant growth, absorbance 615 nm, 18 h; stronger effect = higher value
[7] = H69AR cells + 2 uM doxorubicin, measured here: viability with 2 uM doxorubicin, stronger effect = lower value
[8] = H69AR cells, compound alone cytotoxicity

Row | SMILES | viability [1] | viability [2] | viability [3] | differential viability (reversal) ([4]; H69AR cells + 2 uM doxorubicin) | viability [4, 7] [%] | viability [4, 8] [%] | inhibition [5] | inhibition [6]
1 | CC(C)(C)C1=Nn2c(nnc2-c2n[nH]c3c2CCC3)SC1 | 87% (inactive) | 97.3% (inactive) | 85.9% (inactive) | -4.71% (inactive) | 90.6 | 85.9 | -7.26% (inactive) | 4.68% (inactive)
2 | OC(CCN1CCCCC1)(c1ccccc1)c1ccccc1 | 95% (inactive) | 92.7% (inactive) | 84.1% (inactive) | 0.38% (inactive) | 83.7 | 84.1 | -2.21% (inactive) | 0% (inactive)
3 | Cc1cc(=O)n2nc(N3CCCC(C(=O)N4CCc5ccccc54)C3)sc2n1 (stereo not drawn) | 82% (inactive) | 87.1% (inactive) | 85.8% (inactive) | -2.83% (inactive) | 88.7 | 85.8 | -6.76% (inactive) | 1.64% (inactive)
4 | COC(=O)Nc1sc2c(c1C(N)=O)CCCCCC2 | 89% (inactive) | 105% (inactive) | 99.5% (inactive) | 19.3% (inactive) | 80.2 | 99.5 | -1.82% (inactive) | 5.25% (inactive)
5 | COc1ccc2nc(S(=O)Cc3ncc(C)c(OC)c3C)[nH]c2c1 (stereo not drawn) | 88% (inactive) | 71.1% (inactive) | 80.8% (inactive) | -13.3% (inactive) | 94.1 | 80.8 | -1.69% (inactive) | -2.5% (inactive)
6 | Cc1cc(NS(=O)(=O)Cc2ccccc2)cc(C)c1OCC(=O)N1CCOCC1 | 95% (inactive) | 92.1% (inactive) | 94.6% (inactive) | 20.2% (inactive) | 74.4 | 94.6 | -0.52% (inactive) | 0% (inactive)
7 | COc1ccc(-c2nc3cc(NC(=O)Cc4ccc(OC)c(OC)c4)ccc3o2)cc1 | 90.5% (inactive) | 54.8% (inactive) | 94.4% (inactive) | 3.68% (inactive) | 90.7 | 94.4 | 0.67% (inactive) | 2.58% (inactive)
8 | CSCCC(NC(=O)OC(C)(C)C)C(=O)NC(CC(C)C)C(N)=O (stereo not drawn) (Boc-Met-Leu-NH2; configuration not given here) | 91% (inactive) | 97.7% (inactive) | 92% (inactive) | 1.58% (inactive) | 90.4 | 92 | 0.39% (inactive) | 0.16% (inactive)
9 | COc1ccc(-c2nnnn2C)cc1S(=O)(=O)NCc1ccccc1 | 93.5% (inactive) | 117% (inactive) | 95.7% (inactive) | 4.64% (inactive) | 91.1 | 95.7 | -0.26% (inactive) | -2.17% (inactive)
10 | O=S(=O)(c1ccc(N2CCN(c3ccc(F)cc3)CC2)cc1)N1CCCC1 | 111% (inactive) | 77.2% (inactive) | 75.7% (inactive) | -4.83% (inactive) | 80.6 | 75.7 | -0.91% (inactive) | 15.4% (inactive)
11 | CCCCNC(=O)NS(=O)(=O)c1ccc(C)cc1 | 97% (inactive) | 76.7% (inactive) | 95.3% (inactive) | -5.94% (inactive) | 101 | 95.3 | -1.04% (inactive) | -2.5% (inactive)
